Format in all cases: functional
Assay [1] relates to Candida albicans. The experiment in a line: Antimicrobial activity against azole-resistant Candida albicans isolate CA10 assessed as growth at 2 ug/ml co-treated with 0.031 ug/ml calcineurin signaling inhibitor tacrolimus after 48 hrs by microdilution checkboard technique relative to control. On the set-up: scale not given: the % may be the effect or the level left. A digest of the protocol:
(§1)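 Checkerboard microdilution in RPMI 1640 (pH 7.0, 2% dextrose, 0.165 M MOPS). Azole dilutions run along columns and FK506 along rows, at 4× final concentration. Final inoculum 2.5 × 10^3 CFU/ml from Sabouraud-subcultured cells. Incubated 35°C for 48 h; OD read at 492 nm. Background from microorganism-free plates subtracted. Growth % = well OD / drug-free well OD. Triplicate on different days, values averaged.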
A general note: Broth dilution looks for growth in wells or tubes with falling amounts of substance.

Assay [2] relates to Candida albicans. The experiment in a line: Antimicrobial activity against azole-resistant Candida albicans isolate CA10 assessed as growth at 8 ug/ml cotreated with 0.031 ug/ml calcineurin signaling inhibitor tacrolimus after 48 hrs by microdilution checkerboard technique relative to control. Further details: scale not given: the % may be the effect or the level left. A digest of the protocol: as §1

In assay [3] the test system is Candida albicans. The experiment in a line: Antimicrobial activity against azole-resistant Candida albicans isolate CA10 assessed as growth at 16 ug/ml co-treated with 0.031 ug/ml calcineurin signaling inhibitor tacrolimus after 48 hrs by microdilution checkboard technique relative to control. On the set-up: scale not given: the % may be the effect or the level left. In a few lines:
as §1

Assay [4] concerns Candida albicans. The assay is described as follows: Antimicrobial activity against azole-resistant Candida albicans isolate CA10 assessed as growth at 4 ug/ml cotreated with 0.063 ug/ml calcineurin signaling inhibitor Tacrolimus after 48 hrs by microdilution checkboard technique relative to control. On the set-up: scale not given: the % may be the effect or the level left. In a few lines: (§2)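 CA10 in RPMI 1640 with 2% dextrose and 0.165 M MOPS, pH 7.0. Checkerboard used twofold dilutions, with azole alone in row H and the drug-free growth control in well H1. Final inoculum was 2.5 × 10^3 CFU/ml, incubated 35°C for 48 h, with OD read at 492 nm. Growth % = background-subtracted well OD / drug-free well OD. Run in triplicate on different days.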

Assay [5] has as its system Candida albicans. The experiment in a line: Antimicrobial activity against azole-resistant Candida albicans isolate CA10 assessed as growth at 128 ug/ml co-treated with 0.063 ug/ml calcineurin signaling inhibitor tacrolimus after 48 hrs by microdilution checkboard technique relative to control. Further details: scale not given: the % may be the effect or the level left. A digest of the protocol: (§3)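 Checkerboard microdilution in MOPS-buffered RPMI 1640 (pH 7.0, 2% dextrose). Final ranges: azole 0.125–128 μg/ml (FLC) or 0.008–8 μg/ml (ITR, VRC), tacrolimus 0.002–0.125 μg/ml; solvent 1% in single-drug wells. Inoculum 2.5 × 10^3 CFU/ml, 35°C, 48 h. Growth % = background-subtracted OD492 of each well / drug-free well. Triplicate on different days.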

In assay [6] the test system is Candida albicans. The experiment in a line: Antimicrobial activity against azole-resistant Candida albicans isolate CA10 assessed as growth at 0.125 ug/ml co-treated with 0.031 ug/ml calcineurin signaling inhibitor tacrolimus after 48 hrs by microdilution checkboard technique relative to control. Further details: scale not given: the % may be the effect or the level left. A digest of the protocol:
as §1

Assay [7] deals with Candida albicans. The experiment in a line: Antimicrobial activity against azole-resistant Candida albicans isolate CA10 assessed as growth at 2 ug/ml cotreated with 0.016 ug/ml calcineurin signaling inhibitor Tacrolimus after 48 hrs by microdilution checkboard technique relative to control. On the set-up: scale not given: the % may be the effect or the level left. A digest of the protocol:
as §3

The test system of assay [8] is Candida albicans. The experiment in a line: Antimicrobial activity against azole-resistant Candida albicans isolate CA10 assessed as growth at 64 ug/ml co-treated with 0.016 ug/ml calcineurin signaling inhibitor tacrolimus after 48 hrs by microdilution checkboard technique relative to control. Further details: scale not given: the % may be the effect or the level left. In a few lines: as §2

Assay [9] has as its system Candida albicans. The experiment in a line: Antimicrobial activity against azole-resistant Candida albicans isolate CA10 assessed as growth at 32 ug/ml cotreated with 0.002 ug/ml calcineurin signaling inhibitor Tacrolimus after 48 hrs by microdilution checkboard technique relative to control. Further details: scale not given: the % may be the effect or the level left. A digest of the protocol:
as §2

Assay [10] relates to Candida albicans. The assay is described as follows: Antimicrobial activity against azole-susceptible Candida albicans isolate CA14 assessed as lof reduction in colony count at 10 ug/ml cotreated with calcineurin signaling inhibitor Tacrolimus after 48 hrs by XTT assay. In a few lines:
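Same time-kill setup (10^5 CFU/ml start, azole ± 0.016 μg/ml FK506, 35°C). At each time point, aliquots were mixed 1:1 with XTT (0.5 g/liter in Ringer's lactate) plus 10 μM menadione final. Incubation was in the dark for up to 2 h at 35°C, then formazan was read at 492 nm. OD was converted to CFU via a standard curve (Y = 4.2610x + 4.2087). Triplicate.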
Background: Tetrazolium assays rely on reduction of a dye to a coloured formazan, in cell work by metabolically active cells.

Assay [11] relates to Candida albicans. The assay is described as follows: Antimicrobial activity against azole-resistant Candida albicans isolate CA10 assessed as growth at 8 ug/ml co-treated with 0.008 ug/ml calcineurin signaling inhibitor tacrolimus after 48 hrs by microdilution checkboard technique relative to control. Further details: scale not given: the % may be the effect or the level left. A digest of the protocol: as §2

The subject of assay [12] is Candida albicans. The assay is described as follows: Antimicrobial activity against azole-resistant Candida albicans isolate CA10 assessed as growth at 32 ug/ml co-treated with 0.008 ug/ml calcineurin signaling inhibitor tacrolimus after 48 hrs by microdilution checkboard technique relative to control. On the set-up: scale not given: the % may be the effect or the level left. In a few lines: as §2

Assay [13] has as its system Candida albicans. The experiment in a line: Antimicrobial activity against azole-resistant Candida albicans isolate CA10 assessed as growth at 16 ug/ml co-treated with 0.004 ug/ml calcineurin signaling inhibitor tacrolimus after 48 hrs by microdilution checkboard technique relative to control. Further details: scale not given: the % may be the effect or the level left. A digest of the protocol:
as §3

The test system of assay [14] is Candida albicans. The experiment in a line: Antimicrobial activity against azole-resistant Candida albicans isolate CA10 assessed as growth at 8 ug/ml after 48 hrs by microdilution checkerboard technique relative to control. In a few lines: as §2
Assay [15] relates to Candida albicans. The assay is described as follows: Antimicrobial activity against azole-resistant Candida albicans isolate CA10 assessed as growth at 32 ug/ml after 48 hrs by microdilution checkerboard technique relative to control. In a few lines: as §3
Assay [16] deals with Candida albicans. The experiment in a line: Antimicrobial activity against azole-resistant Candida albicans isolate CA10 assessed as growth at 0.016 ug/ml after 48 hrs by microdilution checkerboard technique relative to control. In a few lines:
as §3

The subject of assay [17] is Candida albicans. The assay is described as follows: Antimicrobial activity against azole-susceptible Candida albicans isolate CA8 after 48 hrs by broth microdilution method. The conditions noted are these: isolate CA8, 48 h. A digest of the protocol: (§4)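 CLSI M27-A2 broth microdilution was run in RPMI 1640 (pH 7.0, 2% dextrose, 0.165 M MOPS). Inoculum was 2.5 × 10^3 CFU/ml, incubated 35°C for 48 h without shaking. Plates were read visually (0–5 scale) and at OD 492 nm. MIC80 = lowest concentration giving an 80% absorbance decrease vs drug-free control. Triplicate.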

The test system of assay [18] is Candida albicans. The experiment in a line: Antimicrobial activity against azole-susceptible Candida albicans isolate CA12 after 48 hrs by broth microdilution method. The conditions noted are these: isolate CA12, 48 h. A digest of the protocol: as §4
Assay [19] deals with Candida albicans. The experiment in a line: Antimicrobial activity against azole-resistant Candida albicans isolate CA16 after 48 hrs by broth microdilution method. To be noted: isolate CA16, 48 h. A digest of the protocol: as §4
For assay [20], the system named is Candida albicans. The experiment in a line: Antimicrobial activity against azole-resistant Candida albicans isolate CA135 cotreated with calcineurin signaling inhibitor Tacrolimus after 48 hrs by microdilution checkerboard technique. The conditions noted are these: isolate CA135, 48 h. A digest of the protocol:
(§5)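 Checkerboard microdilution in MOPS-buffered RPMI 1640 (pH 7.0, 2% dextrose) with 2.5 × 10^3 CFU/ml for 48 h at 35°C. Final FK506 was 0.002–0.125 μg/ml. Azole finals were FLC 0.125–128 μg/ml, and ITR and VRC 0.008–8 μg/ml. MIC80 is an 80% OD492 decrease vs drug-free control. Interaction was scored by FICI (synergy ≤0.5, antagonism >4) and by ΔE from triplicates.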

In assay [21] the test system is Candida albicans. The assay is described as follows: Antimicrobial activity against azole-resistant Candida albicans isolate CA137 cotreated with calcineurin signaling inhibitor Tacrolimus after 48 hrs by microdilution checkerboard technique. To be noted: isolate CA137, 48 h. In a few lines: as §5

For one compound, Activity and MIC results are on record in ChEMBL document CHEMBL1151472, “In vitro interactions between tacrolimus and azoles against Candida albicans determined by different methods” (2008).

Values after ≈ are worked out from the molar mass of the structure shown.

For orientation: MIC means the least concentration at which growth counts as inhibited. For the compound `OC(Cn1cncn1)(Cn1cncn1)c1ccc(F)cc1F` [FLUCONAZOLE], the Activity in assay [1] is 12%; in [2] it was 18%; in assay [3], 15%; in [4] it was 13%; in assay [5], 5%; in assay [6], 36%. Further, the Activity in assay [7] is on record as 20%; in [8], 16%; in [9], 36%; in assay [10], 1.51; in assay [11] it was 28%; in [12], 25%. Besides, the Activity turned out to be 35% in assay [13], 55% in assay [14], 48% in [15] and 96% in assay [16]. Moreover, the MIC came to 0.25 µg/mL (≈ 0.816 µM) in [17]; 4 µg/mL (≈ 13.1 µM) in assay [18]; 64 µg/mL (≈ 209 µM) in assay [19]; 0.25 µg/mL in [20]; 0.5 µg/mL in assay [21].
